Results: the EternaBench riboswitch data

Tested on: MS2 coat protein
Experiment: apparent Kd, MS2 coat protein; higher = weaker binding; RNA-MaP array; FMN 200 µM where present
In short: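 The apparent Kd is reported as the median of filtered per-cluster binding-curve fits. To get these curves, designs transcribed by stalled E. coli RNA polymerase on Illumina sequencing-chip clusters were titrated with SNAP-549-labelled MS2 coat protein from 0.7 or 1.5 nM, doubling to 3 µM. Titrations were run without and then with constant ligand in 100 mM Tris-HCl pH 7.5, 80 mM KCl, 4 mM MgCl2, BSA, DTT, yeast tRNA and Tween-20, and green signal was normalised to red-channel RNA signal and control-cluster median Fmax.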

[1] = designed as: OFF switch for flavin mononucleotide, no ligand
[2] = ligand present: flavin mononucleotide, designed as: OFF switch for flavin mononucleotide
[3] = designed as: ON switch for flavin mononucleotide, no ligand
[4] = ligand present: flavin mononucleotide, designed as: ON switch for flavin mononucleotide

Sequence | apparent Kd [1] [nM] | apparent Kd [2] [nM] | apparent Kd [3] [nM] | apparent Kd [4] [nM]
GUAGCAACAUGAGGAUCACCCAUGUAGGAUAUCGCUAUUGUAAUCAUGAAACAUGAUUACAAUAGCGAGAAGGACAUAUGCUAU | 7 | 10.3 | – | –
GCUGUAUAUGAGAAGGCGAUCAUGAAACAUGAUCGAGGAUAUCAUGUUUACAUGAGGAUCACCCAUGUAUGGGUAUAAUGCAGC | – | – | 417 | 24.1
UGGUACUAGGGAGGAUAUGGGAAGAUACAUGAGGAUCACCCAUGUUUAAGAAUGCCGAGAGGCAACUAGAAGGCGCUAGUACCU | – | – | 710 | 90.9
UAAACAUGAGGAUCACCCAUGUUAUGAUCGGUUGAUGAAAGUGAGGAUAUACAAAAUUUUAUGGAGUAGAAGGCACUGGGUUCU | – | – | 31.1 | 29.9
GGAAAUCAUGUAGGAUAUGCAUGGCGAAGCUACGCAGAAGGACAUGAGGAUCACCCAUGUUAUAGCUACCAAGUUAGGUGGCAA | 139 | 144 | – | –
CAGUACUGAGGAUAUACAUGAGGAUCACCCAUGUGUUCCAGCUAGGAUACUAGCAAAAGUAGAAGGCAGUACUG | 24.6 | 443 | – | –
UUCGUGUAAGGAUAUACGACCCAUCCCAUUGGGAUGGGCACGUAGAAGGUACAUGAGGAUCACCCAUGUGCUCC | 26.8 | 167 | – | –
UCACAGUGUCGUUAUCCGUAGCGAACAUGAGGAUCACCCAUGUAGGAUAUGUUAUUAAACUAAUAACAGAAGGACGUUGGUCGG | 36.7 | 220 | – | –
UUGGACGUCGUAGGAUAUGUAGGAUAUUCCUACAUGAGGAUCACCCAUGUCGACAUGGAAGAAGGACAGAAGGACGAUGUCCAU | – | – | 238 | 4.22
AACUCACAUGAGGAUCACCCAUGUGAGGAUAUGAUACUAUGUACUUCGGUACAUAGUAUCAGAAGGCAUGUGGA | 14.4 | 18.9 | – | –
GCGUAUAUAAGAUUUAUUAAACAGUCAGAAGGUGAUAAUACGACAUGAGGAUCACCCAUGUAAUUCAAGGAUAUGAUCAUACGC | – | – | 98.5 | 27.2
CUGUAAGAUGUAGGAUAUACAAUAAUAUUGUUAGUAGAAGGACAUGAGGAUCACCCAUGUAUAUAAAUUUUAAAUACUUUUGUG | 40.8 | 31.5 | – | –
UUCAGCUCGUGAGGAUAUACAUGUGCUGGAAACAGCACUAUUAAAUUCACAUGAGGAUCACCCAUGUAGAAGGCACGAGCUGAG | 15.4 | 18.7 | – | –
CUUUUGUCAGGAUAUGAGUAGUAGAACAAUAGUACUACUACUCAGAAGGGACAUGAGGAUCACCCAUGUUCCUC | 16.6 | 50.5 | – | –
UUUGUAAUGUCAGGAUAUAUAAUAAGUCAUACAGUAGAAGGGAUAAUUAUACUCAUGUACAUGAGGAUCACCCAUGUUAAAUAU | – | – | 80.1 | 45.6
AUGCCUAAUGAGAAGGUGUGUAUAAAUUAUAUACAAGGAUAUCGGUCAAGCAUGAAAACAUGAGGAUCACCCAUGUUAAGGCAU | – | – | 7.77 | 6.72
AUUUCGUCAGGAUAUCCUAGUAAUUGUUUCAUAUUUACAAAGGAGAAGGGACAUGAGGAUCACCCAUGUUUGUC | 24.7 | 23.1 | – | –
UGUGGUGGUCAGGAUAUAAAUUGCGCCUGACGCUUAGAAGGGACUACAUGAGGAUCACCCAUGUGAGAGCUUCA | 16.4 | 15.9 | – | –
AAAUUUAACGAAGGAUAUGCUGACAUGAGGAUCACCCAUGUGUGCUUUGUGUUGCUGAAAUUGGAGCAGAAGGUCGUAUACAUA | 101 | 148 | – | –

Sequence | apparent Kd [1] [nM] | apparent Kd [2] [nM] | apparent Kd [3] [nM] | apparent Kd [4] [nM]
GGCUCCGCUCGAGGAUAUAGCUGCAUGUAGUGUCCUGAGGCACAUGAGGAUCACCCAUGUGUAGGCUAGAAGGCGACGGAAGCU | 142 | 176 | – | –
ACUCUACAUGAGGAUCACCCAUGUUGAGCCCAUCAAGGAUAUGGGUCUUAAUCGCGGGUGCCAGAAGGUGAUGGUU | – | – | 91 | 109
GUGAACCGUAGGUCGCUGGCUGCACAGGAUAUGAAGGCGUACAUGAGGAUCACCCAUGUUCCCUAUCAGAAGGGUGACAGGAAA | – | – | 14.8 | 8.85
CGUCCGUGGGUAGUGAUCGUACAUGAGGAUCACCCAUGUGAGAAGGAUAUGCAUGCACGCGGACAGCAGAAGGUCUCACAACAA | 133 | 429 | – | –
CUCGAGUGAGGAUAUUGAAUCGGCGGCUGACCGCACGAGCUCGAGAAGGCACAUGAGGAUCACCCAUGUGGGUC | 15.2 | 27.3 | – | –
AAGCAUUGGCUUCUCAUCUACAUGAGGAUCACCCAUGUCGGGAGAAGGAGGCGUUGACGAAUAGCCUAGGAUAUCCUAACGUGC | 6.84 | 6.99 | – | –
ACAUGAUCAGGAUAUACAUGAGGAUCACCCAUGUUUAUCAGGGAAAAACCUUCUACAUGUAGAAGGGAUCUUGU | 14.9 | 14.2 | – | –
AAAUUUAACGAAGGAUAUGGUUACAUGAGGAUCACCCAUGUGUGCCUUGUGAUCUUGUUUAAGUUCCAGAAGGUCGUAUACAUA | 41.7 | 183 | – | –
GUGUAGAUAGGAUAUGCUUAGAGCUUACGAAAGUAGGCUCUACAUGAGGAUCACCCAUGUAGAAGGGUCUACAC | 31.3 | 19.1 | – | –
GGUCCACGAGGAUAUCGAUUAUAGUACAUGAGGAUCACCCAUGUUGUCCAGGUUUCGAUUCGAGAAGGCGUGGGUU | 54.4 | 39 | – | –
UCAUUAUAAAUCCAUCAUAACUACAUGAGGAUCACCCAUGUGCAGGAUAUCGAUUAUUUAACUAACGAGAAGGGCAUUUACAGA | 50.1 | 169 | – | –
CUAAAUCAUGUAGGAUAUGCAUGGCGAAGCUACGCAGAAGGACAUGAGGAUCACCCAUGUCUGUCCGUCUGCGUACAGACGGAC | 20.4 | 115 | – | –
GGAUCCAACACAGGAUAUGCUGGACUUUGUCCAGCAGAAGGGUGAAGGACAUGAGGAUCACCCAUGUGGAUCCAUAUAUUUAAU | – | – | 324 | 27.8
GACAUACAUGAGGAUCACCCAUGUACAAACGUACAAGGAUAUGUGUGGAAACCGUACUAUACAGAAGGUGUUUGUC | – | – | 47.6 | 41.5
GCCUCACAUGAGGAUCACCCAUGUCAGGAUAUCUCGUGCGCAGUAAUUAUCUGGCUAAAGAGAAGGGACAUUAA | 47 | 99 | – | –
GUGCUUUGGGAGAAGGCCGUAUGCAAAGCAUACGGAGGAUAUUCAUACCGGAAACGGACAUGAGGAUCACCCAUGUGGCACAAA | – | – | – | 44.6
AAUUUACAGCUAGGAUAUACAUGAGGAUCACCCAUGUAAUCAUAUGAUAUUUUUUUUGUAUGAGUGUAGAAGGAGCAAAUAAAA | 9.38 | 8.69 | – | –
AAAAAACAUGAGGAUCACCCAUGUGAGGAUAUCACUAGUCAGUCCUCGGAGUGAGUACUGAGAAGGCACAUAAA | 68.1 | 44.9 | – | –
UAAAAUAGUGUGAGGAUAUGCUGGUCCUUGGAUCAGCAGAAGGCACAUGAGGAUCACCCAUGUAGUUAAUUAUA | 41.8 | 268 | – | –

Sequence | apparent Kd [1] [nM] | apparent Kd [2] [nM] | apparent Kd [3] [nM] | apparent Kd [4] [nM]
GGUACCAUCACAGGAUAUGCUUUCCUUUGGGAAGCAGAAGGGUGUAACAUGAGGAUCACCCAUGUGGUGCCAGGGCGUGAGCCC | – | – | 470 | 42.6
UUCAUGUUGCGAGGAUAUCGUGUUAACAUGAGGAUCACCCAUGUAUAGGUUUAUUAAUUAGUUUUCGAGAAGGCGCUUUUAGUA | – | – | 215 | 158
UGGUACAUCGGAGGAUAUCAUGUAUAGACAUGAGGAUCACCCAUGUCGUACGAGAGUACGGAGAUUGAGAAGGCCGAUGUACCU | – | – | 21 | 16.6
UAAGCGUAUGUUAGGAUAUGCUGGUCCUUGGAUCAGCAGAAGGAACAUGAGGAUCACCCAUGUAGAAUCGUUUA | 18.3 | 40.2 | – | –
CCGGAAAAGGAGGAUAUAGGAGUCGAUAGACACCUAGAAGGUCUGACAUGAGGAUCACCCAUGUGUCCUACCGG | 21.2 | 30.2 | – | –
UUAAAUCAUGUAGGAUAUGCAUGGCGAAGCUACGCAGAAGGACAUGAGGAUCACCCAUGUUAUAGCUACCCAGUUCGGUGGCAA | 96.1 | 221 | – | –
GCUUGUGAAGGAUAUACUGGAGGAGUGCGAUAGAAGCACGAACAUGAGGAUCACCCAUGUAGAAGGUCAGGCGU | 24.4 | 29.1 | – | –
AACAAGUGAGGAUAUGAUAAUACAACAAACAAACAUCUACAUCAGAAGGCACAUGAGGAUCACCCAUGUUAAUC | 22 | 27.2 | – | –
GCCGGGCGAGGAUAUACAUGAGGAUCACCCAUGUAGAUCCUCCGGCGAAAGCCGGGUUGUAGAAGGCGCCCGGC | 14.9 | 25.7 | – | –
UCGUGUUAUACAGGAUAUGUUUAGGUUUAUUCAUUCAGUUAUUAAUUUAUGACAGAAGGGUAUACAUGAGGAUCACCCAUGUCA | 761 | 306 | – | –
AAGUAGAUCCGAGGAUAUACAAUCCGGAAACGGUACAUGAGGAUCACCCAUGUAGAAGGCGGAUCUACAGGUACUAAAGUACCG | 6.33 | 9.45 | – | –
GUCAGCUCGUGAGGAUAUACAUGUGCUGGAAACAGCAUUAAAUAAUUCACAUGAGGAUCACCCAUGUAGAAGGCACGAGCUGAU | 16.8 | 33.8 | – | –
AAGAUGCGGAUAGGAUAUGGAAAUUAAUAAAGACCAGAAGGAUUGGUCACACAACAUGAGGAUCACCCAUGUGUGUGUUGUGAA | 13.6 | 10.6 | – | –
UGAAACUACGAGAAGGACAUGUGGUCCUUCAGUUACAUGAGGAUCACCCAUGUAGGAUAUCGUAGUUUCAGGAUCGUGAGAUCA | 34.7 | 14.6 | – | –
AAAUCAGCAGGAUAUACGAUGUUAUGCUAGAUAGCGGGACCACAUGAGGAUCACCCAUGUAGAAGGGCUAGAUA | 35 | 30.8 | – | –
AAUUCACAUGAGGAUCACCCAUGUCAGGAUAUGGUUUCACGGGUUUCGGUGCGUGAGGCCAGAAGGGACAGCUA | 61 | 73.7 | – | –
GAUUGAAAAGGAUAUACAUGAGGAUCACCCAUGUGCUUCAGCUAGGAGACUAGCAUUGGUAGAAGGUUUUAAUC | 22.2 | 43.9 | – | –
ACAUGAGGAUCACCCAUGUGAAAAGAAUGGCUGACACAGAGAUAGGAUAUAUGUGCAUAUCAAACAUAGAAGGGUCAUGACUGG | 30.3 | 30.2 | – | –
